Active and inactive are the calls of the source. The calls are words filed in the database; no cut-off is given here.
Columns and labels:
Mus musculus [1] = assay: Analgesic activity in sc dosed mouse assessed as inhibition of AcOH-induced writhing; assay type: functional
Oryctolagus cuniculus [2] = assay: Narcotic antagonist activity in rabbit assessed as inhibition of morphine-induced respiratory depression up to 1 mg/kg, iv; assay type: functional, organism-based; parameters: dose 1 mg/kg
Outline: (§1)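 Rabbits given test compound iv; read-out is antagonism of morphine-induced respiratory depression; expressed as AD50 in mg/kg or as % antagonism at a fixed dose.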

[3] = (§2) Acute toxicity in sc dosed mouse; assay type: organism-based; conditions: in vivo
Mus musculus [4] = assay: Analgesic activity in sc dosed mouse by hot-plate method; assay type: functional
Oryctolagus cuniculus [5] = assay: Narcotic antagonist activity in iv dosed rabbit assessed as inhibition of morphine-induced respiratory depression; assay type: functional; outline: as §1
Rhesus monkey [6] = assay: Suppression of abstinence syndrome in morphine-dependent rhesus monkey up to 8 mg/kg; assay type: functional, organism-based; parameters: dose 8 mg/kg; conditions: Macaca mulatta
Rhesus monkey [7] = assay: Suppression of abstinence syndrome in morphine-dependent rhesus monkey up to 6 mg/kg; assay type: functional, organism-based; parameters: dose 6 mg/kg; conditions: Macaca mulatta
Rhesus monkey [8] = assay: Suppression of abstinence syndrome in morphine-dependent rhesus monkey at 8 mg/kg; assay type: functional, organism-based; parameters: dose 8 mg/kg; conditions: Macaca mulatta
Mus musculus [9] = assay: Analgesic activity in sc dosed mouse assessed as time duration of activity by hot-plate method; assay type: functional
Rhesus monkey [10] = assay: Suppression of abstinence syndrome in morphine-dependent rhesus monkey at 1 mg/kg; assay type: functional, organism-based; parameters: dose 1 mg/kg; conditions: Macaca mulatta
Rhesus monkey [11] = assay: Narcotic antagonist activity in morphine-dependent rhesus monkey assessed as mild to severe abstinence at 2 to 8 mg/kg; assay type: functional, organism-based; conditions: Macaca mulatta
Outline: (§3)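 Compound given to nonwithdrawn morphine-dependent monkeys; scored as precipitation of abstinence syndrome, with severity graded from mild to severe over the stated dose range.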

Mus musculus [12] = assay: as §2; assay type: organism-based; conditions: in vivo
Mus musculus [13] = assay: Analgesic activity in mouse assessed as inhibition of AcOH-induced writhing up to 10 mg/kg, sc; assay type: functional, organism-based; parameters: dose 10 mg/kg
Rhesus monkey [14] = assay: Narcotic antagonist activity in morphine-dependent rhesus monkey assessed as mild to severe abstinence at 1 to 8 mg/kg; assay type: functional, organism-based; conditions: Macaca mulatta; outline: as §3
Mus musculus [15] = assay: Analgesic activity in mouse by hot-plate method up to 100 mg/kg, sc; assay type: functional, organism-based; parameters: dose 100 mg/kg
Rhesus monkey [16] = assay: Narcotic antagonist activity in morphine-dependent rhesus monkey assessed as mild to moderate abstinence at 5 to 20 mg/kg; assay type: functional, organism-based; conditions: Macaca mulatta; outline: as §3
Rhesus monkey [17] = assay: Suppression of abstinence syndrome in morphine-dependent rhesus monkey at 5 mg/kg; assay type: functional, organism-based; parameters: dose 5 mg/kg; conditions: Macaca mulatta
Mus musculus [18] = assay: Analgesic activity in mouse assessed as inhibition of AcOH-induced writhing up to 22.5 mg/kg, sc; assay type: functional, organism-based; parameters: dose 22.5 mg/kg
[19] = Mus musculus, sc, read-out: ED50

With `CCCCCCN1C2CCCC(c3cccc(O)c3)(C2)C1C.Cl` (racemic) the ED50 (Mus musculus [1]; [19]) was 0.27 mg/kg, the inhibition (Oryctolagus cuniculus [2]) was “inactive” and the LD50 [3] was 25.4 mg/kg.
Work on `CC1N(CC2CC2)C2CCCC1(c1cccc(O)c1)C2.Cl` (racemic) yielded an ED50 (Mus musculus [4]; [19]) of 5.8 mg/kg, an AD50 (Oryctolagus cuniculus [5]) of 0.1 mg/kg and an ED50 (Mus musculus [1]; [19]) of 2.2 mg/kg. The LD50 [3] was 59.8 mg/kg and the Activity (Rhesus monkey [6]) was “inactive”.
For `Br.CC(C)=CCN1C2CCCC(c3cccc(O)c3)(C2)C1C` (racemic), the AD50 (Oryctolagus cuniculus [5]) was 0.086 mg/kg, the ED50 (Mus musculus [1]; [19]) was 15 mg/kg and the LD50 [3] was over 30 mg/kg.
Work on `C#CCN1C2CCCC(c3cccc(O)c3)(C2)C1C.Cl` (racemic) yielded an AD50 (Oryctolagus cuniculus [5]) of 0.19 mg/kg, an ED50 (Mus musculus [1]; [19]) of 22.5 mg/kg and an LD50 [3] of over 100 mg/kg.
In the case of `CC1N(CCc2ccccc2)C2CCCC1(c1cccc(O)c1)C2.Cl` (racemic), the Activity (Rhesus monkey [7]) is reported as “inactive”, the ED50 (Mus musculus [4]; [19]) is reported as 0.3 mg/kg and the ED50 (Mus musculus [1]; [19]) is reported as 0.61 mg/kg. For the same molecule, the inhibition (Oryctolagus cuniculus [2]) was “inactive” and the LD50 [3] was 27.6 mg/kg.
In the case of `CC(=O)Oc1cccc(C23CCCC(C2)N(C)C3C)c1` (racemic), the Activity (Rhesus monkey [8]) is reported as “inactive”.
For `Br.CC1N(C)C2CCCC1(c1cccc(O)c1)C2` (racemic; 8), the ED50 (Mus musculus [4]; [19]) was 8 mg/kg, the AD50 (Oryctolagus cuniculus [5]) was 2.6 mg/kg and the ED50 (Mus musculus [1]) was 4.5 mg/kg. The LD50 [3] was 113 mg/kg and the Time (Mus musculus [9]) was 127 min.
In the case of `CC1N(C)C2CCCC1(c1cccc(O)c1)C2` (racemic; 8), the Activity (Rhesus monkey [10]) is reported as “inactive” and the Activity (Rhesus monkey [11]) is reported as “Active”.
`Br.CC1N(C)C2CCCC1(c1cccc(O)c1)C2` (racemic; 9) showed an ED50 (Mus musculus [1]; [19]) of 4.9 mg/kg and an LD50 (Mus musculus [12]) of 113.5 mg/kg.
For `CC1C2CCCC1(c1cccc(O)c1)CN2C` (racemic; 13), the Activity (Mus musculus [13]) was “inactive”.
For `CC1C2CCCC1(c1cccc(O)c1)C(C)N2C` (racemic; 14), the Activity (Mus musculus [13]) was “inactive”.
In the case of `CC1C2CCCC1(c1cccc(O)c1)CN2C` (racemic; 15), the Activity (Mus musculus [13]) is reported as “inactive”.
For `CC1C2CCCC1(c1cccc(O)c1)C(C)N2C` (racemic; 16), the Activity (Mus musculus [13]) was “inactive”.
With `CC(=O)Oc1cccc(C23CCCC(C2)N(C)C3C)c1.Cl` (single isomer, unassigned; (+)) the ED50 (Mus musculus [4]) was 3.6 mg/kg, the ED50 (Mus musculus [1]; [19]) was 2.4 mg/kg and the LD50 (Mus musculus [12]) was 129.5 mg/kg.
For `CC(=O)Oc1cccc(C23CCCC(C2)N(C)C3C)c1` (single isomer, unassigned; (+)), the Activity (Rhesus monkey [10]) was “inactive” and the Activity (Rhesus monkey [14]) was “Active”.
`CC(=O)Oc1cccc(C23CCCC(C2)N(C)C3C)c1.Cl` (single isomer, unassigned; (-)) gave an LD50 (Mus musculus [12]) of 113.5 mg/kg.
In the case of `CC(=O)Oc1cccc(C23CCCC(C2)N(C)C3C)c1` (single isomer, unassigned; (-)), the Activity (Mus musculus [15]) is reported as “inactive”, the Activity (Rhesus monkey [16]) is reported as “Active” and the Activity (Rhesus monkey [17]) is reported as “inactive”. The Activity (Mus musculus [18]) was “inactive”.
In the case of `COc1ccc2c3c1O[C@H]1[C@@H](O)C=C[C@H]4[C@@H](C2)N(C)CC[C@@]341.COc1ccc2c3c1O[C@H]1[C@@H](O)C=C[C@H]4[C@@H](C2)N(C)CC[C@@]341.O.O=P(O)(O)O.O=P(O)(O)O` [CODEINE PHOSPHATE], the ED50 (Mus musculus [4]; [19]) is reported as 7.5 mg/kg, the ED50 (Mus musculus [1]; [19]) is reported as 9.5 mg/kg and the LD50 [3] is reported as 231 mg/kg.
`CCOC(=O)C1(c2ccccc2)CCN(C)CC1.Cl` [MEPERIDINE HYDROCHLORIDE] showed an ED50 (Mus musculus [4]; [19]) of 4.7 mg/kg, an ED50 (Mus musculus [1]; [19]) of 4.5 mg/kg and an LD50 [3] of 273 mg/kg.
`CN1CC[C@]23c4c5ccc(O)c4O[C@H]2[C@@H](O)C=C[C@H]3[C@H]1C5.Cl` [MORPHINE HYDROCHLORIDE] gave an ED50 (Mus musculus [4]; [19]) of 1.2 mg/kg and an ED50 (Mus musculus [1]; [19]) of 0.8 mg/kg.
`CC(C)=CCN1CCC2(C)c3cc(O)ccc3CC1C2C.Cl` (stereo not given) [PENTAZOCINE HYDROCHLORIDE] showed an ED50 (Mus musculus [4]; [19]) of 12.3 mg/kg, an AD50 (Oryctolagus cuniculus [5]) of 1.5 mg/kg and an ED50 (Mus musculus [1]; [19]) of 4.5 mg/kg. It also gave an LD50 [3] of 190 mg/kg.

Reference: ChEMBL document CHEMBL3244161, “Azabicycloalkanes as analgetics. 3. Structure-activity relationships of 1-phenyl-6-azabicyclo[3.2.1]octanes and absolute stereochemistry of (+)-1-(3-hydroxyphenyl)-6-methyl-6-azabicyclo[3.2.1]octane and its 7-endo-methyl derivative” (J Med Chem, 1977)
